{"data": "Measured values of several laboratories", "target": "Activin receptor type-1B (ACVR1B, Homo sapiens, UniProt P36896)", "Residues used in one study (P36896 24-505)": "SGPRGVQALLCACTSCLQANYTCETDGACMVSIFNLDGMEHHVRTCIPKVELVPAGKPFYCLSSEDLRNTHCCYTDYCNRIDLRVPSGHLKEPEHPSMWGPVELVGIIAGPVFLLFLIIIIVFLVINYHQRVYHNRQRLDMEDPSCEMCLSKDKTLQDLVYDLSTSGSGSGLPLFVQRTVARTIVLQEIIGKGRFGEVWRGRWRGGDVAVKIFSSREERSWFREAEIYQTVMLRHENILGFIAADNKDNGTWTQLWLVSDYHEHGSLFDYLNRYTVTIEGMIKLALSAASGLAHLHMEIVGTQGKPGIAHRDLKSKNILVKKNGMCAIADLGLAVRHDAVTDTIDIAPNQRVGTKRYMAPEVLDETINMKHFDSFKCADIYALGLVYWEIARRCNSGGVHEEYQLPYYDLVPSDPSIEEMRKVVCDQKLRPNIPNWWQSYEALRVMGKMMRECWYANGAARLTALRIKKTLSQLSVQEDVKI", "note": "Compare with care: the assays were run in different laboratories."}
{"SMILES": "O=C(NCCCN1CCOCC1)c1ccc(Nc2ncc(Cl)c(-c3ccc(Cl)s3)n2)cc1", "effect on": "binding", "technique": "competition with immobilised ligand", "tested at": "1 µM", "remaining binding [%]": 59}
{"SMILES": "CC1CCCN1c1nccc(-c2cnn3ncccc23)n1 (stereo not shown)", "effect on": "binding", "tested at": "1 µM", "remaining binding [%]": 88}
{"SMILES": "O=C(c1ccc(Nc2nccc(-c3cc4ccccc4s3)n2)cc1)N1CCC(N2CCCC2)CC1", "effect on": "binding", "technique": "competition with immobilised ligand", "tested at": "1 µM", "remaining binding [%]": 71}
{"SMILES": "O=C(Nc1cnc(Oc2ccc(F)cc2)nc1)N1CCc2ncccc2[C@@H]1c1ccc(F)cc1", "effect on": "cell-free assay", "technique": "competition with immobilised ligand", "tested at": "1 µM", "remaining binding [%]": 100}
{"SMILES": "C[C@@H]1CCN(c2nccc(-c3cnn4ncccc34)n2)C1", "effect on": "binding", "tested at": "1 µM", "remaining binding [%]": 76}
{"SMILES": "CNC(=O)c1ccc(Nc2ncc(C(F)(F)F)c(NCc3nccnc3N(C)S(C)(=O)=O)n2)cc1", "effect on": "cell-free assay", "technique": "competition with immobilised ligand", "tested at": "0.1 µM", "remaining binding [%]": 69}
{"SMILES": "CN(c1nccc(-c2cnn3ncccc23)n1)C1CC1", "effect on": "binding", "tested at": "1 µM", "remaining binding [%]": 100}
{"SMILES": "O=C(NCC1CCOCC1)c1n[nH]cc1NC(=O)c1c(F)cccc1F", "effect on": "binding", "technique": "competition with immobilised ligand", "tested at": "1 µM", "remaining binding [%]": 100}
{"SMILES": "C[C@@H]1CN(c2ccc3ncc(-c4ccc5[nH]nc(C6CC6)c5c4)n3n2)C[C@H](C)O1", "effect on": "binding", "technique": "competition with immobilised ligand", "tested at": "50 nM", "remaining binding [%]": 100}
{"SMILES": "COc1cnc(Nc2cccc(S(N)(=O)=O)c2)nc1N1CCN(c2ccccc2)C(=O)C1", "effect on": "binding", "technique": "competition with immobilised ligand", "tested at": "1 µM", "remaining binding [%]": 100}
{"SMILES": "O=C(NCc1ncc(C(F)(F)F)cc1Cl)c1ccc2c(c1)C1(CCS(=O)(=O)CC1)[C@H](C1CC1)N2S(=O)(=O)c1ccc(F)cc1", "effect on": "cell-free assay", "technique": "competition with immobilised ligand", "tested at": "1 µM", "remaining binding [%]": 94}
{"SMILES": "N#Cc1ccccc1CSc1nnc2c(n1)[nH]c1ccccc12", "effect on": "binding", "technique": "competition with immobilised ligand", "tested at": "10 µM", "remaining binding [%]": 91}
{"SMILES": "CC(C)(C)c1ccc(-c2nc(CBr)nn2-c2cccc(O)c2)cc1", "effect on": "cell-free assay", "technique": "competition with immobilised ligand", "tested at": "10 µM", "remaining binding [%]": 100}
{"SMILES": "O=C(NCCCN1CCOCC1)c1ccc(Nc2nccc(-c3cc4ccccc4s3)n2)cc1", "effect on": "binding", "technique": "competition with immobilised ligand", "tested at": "1 µM", "remaining binding [%]": 75}
{"SMILES": "COc1ncc2cc3ccccc3nc2c1C#N", "effect on": "cell-free assay", "technique": "competition with immobilised ligand", "tested at": "5 µM", "remaining binding [%]": 88}
{"SMILES": "Cc1nc(C2CCN(C(=O)c3ccc(OC(F)(F)F)cc3N)CC2)c2ncc(N3CCN(C)CC3)cc2n1", "effect on": "cell-free assay", "technique": "competition with immobilised ligand", "tested at": "1 µM", "remaining binding [%]": 86}
{"SMILES": "COc1cnc(Nc2cccc(S(N)(=O)=O)c2)nc1N1CCN(c2ccccc2)CC1", "effect on": "binding", "technique": "competition with immobilised ligand", "tested at": "1 µM", "remaining binding [%]": 98}
{"SMILES": "Nc1ncc2c(n1)-c1c([nH]c3ccc(C#CC4CC4)cc13)CCCC2", "effect on": "binding", "technique": "competition with immobilised ligand", "tested at": "1 µM", "remaining binding [%]": 89}
{"SMILES": "COc1ccnn2ncc(-c3ccnc(N(C)C)n3)c12", "effect on": "binding", "tested at": "1 µM", "remaining binding [%]": 85}
{"SMILES": "Cc1c(NC(=O)c2cc(C(N)=O)nc3cc(F)ccc23)c(C(F)(F)F)nn1Cc1ccc(C#N)cc1", "effect on": "cell-free assay", "technique": "competition with immobilised ligand", "tested at": "1 µM", "remaining binding [%]": 80}
{"SMILES": "N[C@H]1CCN(c2nccc(-c3cnn4ncccc34)n2)C1", "effect on": "binding", "tested at": "1 µM", "remaining binding [%]": 77}
{"SMILES": "COc1cccc(CNC(=O)c2nc3scc(COCc4ccc(C(=O)O)cc4)c3c(=O)[nH]2)c1", "effect on": "cell-free assay", "technique": "competition with immobilised ligand", "tested at": "1 µM", "remaining binding [%]": 89.4}
{"SMILES": "CN(CCCC(F)(F)F)c1nccc(-c2cnn3ncccc23)n1", "effect on": "binding", "tested at": "1 µM", "remaining binding [%]": 96}
{"SMILES": "CN(C)c1ncnc(-c2ccc3nc(Nc4cc(CN5CCN(C(=O)CC(F)(F)F)CC5)ccn4)[nH]c3c2)c1Cl", "effect on": "cell-free assay", "technique": "competition with immobilised ligand", "tested at": "1 µM", "remaining binding [%]": 91}
{"SMILES": "c1cncc(-c2cccc(Nc3nccc(NC4CCCCC4)n3)c2)c1", "effect on": "binding", "technique": "competition with immobilised ligand", "tested at": "10 µM", "remaining binding [%]": 75}
